procasp7 counter: counter-screen: procaspase-7 (human) activation; recombinant procaspase-7, Ac-DEVD-pNA absorbance 405 nm; D23A/D198A/D206A triple mutant, cannot self-cleave; scale: DMSO 0, 5 µM enzyme 100; 330,000 tested, 0.093% active; P55210; activation, % at 8.5 µM;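 active means percent activation above the screen-wide mean plus 3 SD, cut at about 25% in these data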
Target sequence (P55210 whole entry D23A/D198A/D206A): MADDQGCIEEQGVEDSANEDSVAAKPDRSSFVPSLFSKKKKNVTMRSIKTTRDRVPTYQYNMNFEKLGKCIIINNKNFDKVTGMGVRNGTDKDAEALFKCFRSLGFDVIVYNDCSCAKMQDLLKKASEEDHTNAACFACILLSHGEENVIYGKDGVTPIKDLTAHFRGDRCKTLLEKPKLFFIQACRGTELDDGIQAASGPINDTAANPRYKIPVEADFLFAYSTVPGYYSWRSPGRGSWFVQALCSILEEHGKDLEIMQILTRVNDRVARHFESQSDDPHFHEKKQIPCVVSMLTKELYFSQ
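Assay system: Uncleavable procaspase-7 mutant enzyme | Input: 2 µM procaspase-7 mutant as dispensed | Timing: 1 h compound preincubation, 2 h substrate cleavage, 25 °C | Repeats: One well per compound | Control set: DMSO wells as 0%, DMSO with 5 µM added PC-7 as 100% | Technique: Epi-absorbance of released pNA at 405 nm, two timepoints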
procasp3 activ: activators of human procaspase-3; P42574; recombinant procaspase-3 D3A, Ac-DEVD-pNA absorbance 405 nm; activation, % at 8.5 µM; 330,000 tested, 0.11% active; AID 463141;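 active means activation above the mean of all tested compounds plus 3 SD, cut at about 21% in these data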;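 further: 0% = DMSO alone and 100% = DMSO wells spiked with extra 5 µM PC-3 D3A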
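Compound: 8.5 µM single point, 0.8% DMSO / Material: Autoprocessing-dead procaspase-3 D3A mutant enzyme / Timing: 1 h preincubation plus 2 h reaction at 25 °C / Medium: Zinc-free HEPES/NaCl buffer with 0.01% Triton X-100 at pH 7.4 / Technique: 405 nm absorbance of p-nitroaniline, reads at 0 and 120 min / Repeats: one well per compound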
LYPLA1 inh: counter-screen for PME1 inhibitors: inhibitors of human LYPLA1; recombinant LYPLA1, FP-Rh probe fluorescence polarization; inhibition, % at 5.9 µM; 320,000 tested, 0.16% active; AID 2174;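 active means inhibition above the mean of all tested compounds plus 3 SD, set per campaign, cut at about 14% in these data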;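 further: inhibitors block serine hydrolase probe labeling of LYPLA1 so polarization falls; 0% = enzyme with DMSO and 100% = wells lacking LYPLA1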
Target sequence (O75608 whole entry, looked up): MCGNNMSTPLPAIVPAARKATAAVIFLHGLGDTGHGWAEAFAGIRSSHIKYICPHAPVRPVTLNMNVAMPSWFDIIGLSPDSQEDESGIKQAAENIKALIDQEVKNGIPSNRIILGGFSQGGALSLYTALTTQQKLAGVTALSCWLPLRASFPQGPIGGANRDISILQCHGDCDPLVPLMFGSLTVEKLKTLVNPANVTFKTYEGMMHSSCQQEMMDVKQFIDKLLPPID
LYPLA2 counter: counter-screen for PME1 inhibitors: inhibitors of human LYPLA2; O95372; recombinant LYPLA2, FP-Rh probe fluorescence polarization; inhibition, % at 5.9 µM; 320,000 tested, 0.38% active; AID 2177;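 active means inhibition above the screen-wide mean plus 3 SD, limit set per campaign, cut at about 26% in these data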;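 further: 0% = LYPLA2 with DMSO and 100% = wells lacking LYPLA2 enzyme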
PREPL inh: human PREPL enzyme inhibition | recombinant PREPL, fluorescence polarization activity-based probe | 320,000 tested, 0.68% active | inhibition, % at 5.96 µM | AID 2751; in the data active means inhibition above about 43%;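 further: 0% = enzyme with DMSO and 100% = wells lacking enzyme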
LYPLA2 confirm: counter-screen for PME1 inhibitors: confirmation of human LYPLA2 inhibitors. 1,100 tested, 72% active. shares compounds with LYPLA2 counter. inhibition, % at 5.9 µM. recombinant LYPLA2, FP-Rh probe fluorescence polarization;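 active means mean inhibition across replicates above the hit cutoff set in the primary screen, cut at about 26% in these data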;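 further: blocked labeling of the enzyme by serine hydrolase FP-Rh probe lowers polarization; 0% = enzyme with DMSO and 100% = wells lacking LYPLA2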
LYPLA2 gel ABPP: inhibitors of human LYPLA2. shares compounds with LYPLA2 counter. rhLYPLA2 in mouse brain proteome, gel ABPP FP-Rh. inhibition, % at 20 µM. 150 tested, 30% active. AID 652029;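 active means inhibition of LYPLA2 enzyme probe labeling above about 50%, limit read from the data; inactive means inhibition below that limit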;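 further: loss of FP-Rh probe labeling of the LYPLA2 gel band measured as band density; 0% = DMSO only control band and 100% = blank gel background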
The depositor's hits bear a star; . = no result shown. Sampled rows, rich in hits. Any-hit rate of the full collection: about 1.1%.

SMILES	procasp7 counter	procasp3 activ	LYPLA1 inh	LYPLA2 counter	PREPL inh	LYPLA2 confirm	others
CCOC(OCC)c1cn(Cc2ccc3c(c2)C(=O)c2ccccc2C3=O)nn1	-6.0	3.5	-1.1	3.5	34.4	.
COc1ccc(C)cc1NC(=O)C1CCN(C(=O)c2ccc(C(C)(C)C)cc2)CC1	4.2	-9.2	9.8	41.2*	1.5	44.4*
O=[N+]([O-])c1cnc(Nc2ccc(Cl)cn2)c([N+](=O)[O-])c1	1.1	-10.0	1.8	29.1*	22.0	32.4*
CC(=O)c1ccc(NC(=O)CSc2ccc(-c3sc(C)nc3C)nn2)cc1	-6.5	0.3	-5.8	-1.4	-16.5	.
CC1CN(C(=O)COC(=O)c2cc(Cl)ccc2[N+](=O)[O-])CC(C)O1 (stereo not drawn)	-9.1	0.6	-1.9	2.4	-6.0	.
CCN1CCN(CCC(=O)Nc2ccccc2C)CC1	-2.5	2.7	2.8	-1.0	1.3	.
Cc1occc1C(=O)N1CCCC(N2CCN(c3cccc(C(F)(F)F)c3)CC2)C1 (stereo not drawn)	2.2	9.0	0.3	27.5*	9.1	28.2*
CSc1ncccc1C(=O)OCC(=O)c1ccc(S(=O)(=O)N2CCCCC2)cc1	0.4	5.8	0.0	30.8*	2.8	31.9*
O=C(Nc1ccccc1C(=O)O)c1cc(S(=O)(=O)N2CCCCC2)c(Cl)cc1Cl	3.0	-0.5	1.0	-0.7	13.9	.
Cc1ccc(C(=O)N2CCC(C(=O)Nc3cccc([N+](=O)[O-])c3)CC2)cc1	2.8	0.9	6.2	32.0*	11.4	17.1
COc1cccc([C@@H]2Oc3ccc(OC)cc3C(=O)[C@H]2O)c1	-44.7	-19.9	0.3	9.0	8.0	.
CC(=O)N1c2ccc(S(=O)(=O)N3CCC(C(=O)N4CCN(c5ccc(Cl)cc5)CC4)CC3)cc2CC1C (stereo not drawn)	-2.2	-3.8	10.4	91.7*	29.4	92.2*	LYPLA2 gel ABPP=75.0*
CC(=O)Nc1ccc(NC(=O)CSc2nnc(NC(=O)Cc3ccc(F)cc3)s2)cc1	-1.9	-4.6	0.0	3.4	-1.3	.
Cc1ccc(OCC(O)CN2CCN(c3ccccc3)CC2)cc1 (stereo not drawn)	9.5	2.9	2.4	13.4	3.5	.
CN(CC(=O)Nc1ccc(Cl)cc1)C(=O)c1cccc(S(=O)(=O)NCc2ccccc2)c1	-11.4	-3.9	0.7	4.2	7.4	.
CCOC(=O)C1CCCN(S(=O)(=O)c2cnc(Cl)c(Br)c2)C1 (stereo not drawn)	-4.0	6.1	1.9	3.1	14.5	.
CN(Cc1nc(-c2ccncc2)no1)S(=O)(=O)c1ccc(Br)cc1	2.6	1.5	5.3	37.2*	-28.6	35.5*
COc1cc(/C=C/C(=O)NC(C)CCc2ccccc2)cc(OC)c1OC (stereo not drawn)	-2.3	5.5	5.8	7.9	-4.0	.
O=[N+]([O-])c1ccc(Oc2ccc(-c3nnco3)cc2)c(Cl)c1	5.6	0.7	11.4	32.5*	30.4	22.1
COc1ccc(OC)c(C(=O)NC(CC(N)=O)c2ccc(N3CCC(Cc4ccccc4)CC3)c([N+](=O)[O-])c2)c1 (stereo not drawn)	5.0	0.8	-0.7	6.5	-2.0	.
O=C1N=C(N2CCN(c3ccccc3)CC2)S/C1=C/c1cccs1	1.0	3.1	2.6	33.6*	29.5	38.2*
Cc1cc(C)cc(Oc2coc3cc(OC(=O)c4cccs4)ccc3c2=O)c1	4.9	7.1	2.1	28.7*	20.3	18.2
COc1ccc(CNC(=O)c2ccc(N3CCC4(CC3)CC(c3ccc(Cl)cc3)=NO4)c(N)c2)cc1	4.0	-4.7	1.4	40.1*	23.6	40.8*
CC1(CCC(=O)N2CCCC(N3CCN(c4cccc(C(F)(F)F)c4)CC3)C2)CC1 (stereo not drawn)	-4.7	2.5	0.1	32.4*	23.0	30.6*
N#CCCN1CCN(Cn2c3ccccc3c3ccccc32)CC1	7.2	-3.3	-3.0	-6.8	6.8	.
SMILES	procasp7 counter	procasp3 activ	LYPLA1 inh	LYPLA2 counter	PREPL inh	LYPLA2 confirm	others
Clc1ccc(Oc2cccc(/C=N/n3cnnc3)c2)cc1	9.5	5.6	8.9	36.9*	18.5	31.5*
COc1ccccc1-c1ocnc1C(=O)N1CCN(S(=O)(=O)c2ccc(NC(C)=O)cc2)CC1	2.9	4.8	0.3	-3.9	2.3	.
Cc1cccc(-c2nc(CS(=O)CC(=O)N3CC(C)CC(C)C3)c(C)o2)c1 (stereo not drawn)	-10.2	-4.3	3.2	9.7	15.0	.
CCn1nc(C)cc1C(=O)N1CCCC(N2CCN(c3ccccc3OC)CC2)C1 (stereo not drawn)	0.5	-3.5	2.4	7.2	11.6	.
CC(=O)N1CCN(C(=O)c2ccc3c(c2)S(=O)(=O)c2ccccc2C3=O)CC1	-10.7	-4.1	3.0	31.8*	29.3	31.8*
O=C(O)c1cccc(N2C(=O)c3ccc(Oc4ccc(Cl)cc4)cc3C2=O)c1	7.3	4.8	-2.9	52.6*	8.0	67.6*	LYPLA2 gel ABPP=55.0*
Cc1ccccc1N=CC=C1OC(C)(C)C(C)(C)O1	-6.0	-2.7	-1.2	6.6	5.8	.
CCOC(=O)C1CCN(C(=O)CNC(=O)Cn2c(C)cc3ccccc3c2=O)CC1	8.1	-1.8	1.7	29.0*	0.0	18.7
C=CCn1c(SCc2ccc(C(=O)O)cc2)nc2sc(C)c(C)c2c1=O	2.1	0.1	-0.7	43.4*	-1.9	37.2*
O=C(COC(=O)c1c[nH]c2ccccc12)NC1CCCCC1	3.4	-3.0	-1.7	1.7	11.5	.
Cc1cc(OCC(=O)Nc2ccc(CN3CCOCC3)cc2)c2c(C)c(C)c(=O)oc2c1	10.7	-0.3	-1.4	30.5*	-6.3	36.0*
C/C(=N\OCC(=O)Nc1ccc2c(c1)OCCO2)c1ccc2c(c1)OCCO2	2.6	5.2	1.2	-0.8	-8.3	.
O=C(COc1ccc(S(=O)(=O)NCc2ccccc2)cc1Cl)NCc1ccncc1	1.6	3.6	-2.0	40.6*	-7.1	46.0*
COc1ccc2c(c1)C(=O)[C@@H](O)[C@H](c1ccc(OC)c(Br)c1)O2	-32.8	-12.2	2.3	70.2*	15.5	70.5*	LYPLA2 gel ABPP=63.0*
CCOC(=O)C1CCCN(S(=O)(=O)CCNC(=O)c2ccccc2)C1 (stereo not drawn)	9.4	-3.9	4.0	-1.0	9.6	.
O=c1ccc(-c2ccccc2)nn1Cc1ccc(F)cc1	-4.1	-4.2	0.8	27.0*	-11.2	23.9
COc1ccc(N=C2SC(C(=O)Nc3ccc4c(c3)OCO4)CC(=O)N2C)cc1 (stereo not drawn)	-7.7	-6.0	-1.8	52.6*	21.1	39.2*
O=C(CCNc1cccc(F)c1)c1cccc([N+](=O)[O-])c1	-42.6	-19.2	0.0	5.0	10.1	.
